Reference: ChEMBL document CHEMBL4376852, “Ligand-Based Design of Allosteric Retinoic Acid Receptor-Related Orphan Receptor γt (RORγt) Inverse Agonists” (J Med Chem, 2020)
In brackets after ≈: the same amount, converted by molar mass. One block for each compound: values may come before it.

Assays:
[1] = Permeability of the compound at 500 uM after 20 hrs by PAMPA; type: ADME
How it was run: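 Donor compartment starts at 500 μM compound; after 20 h incubation, receiver-well absorbance read by spectrophotometry; permeation normalized to flux across a blank filter.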

[2] = Protein binding in plasma (unknown origin) at 5 uM measured after 6 hrs by LC-MS based equilibrium dialysis analysis; type: ADME, cell-free; settings: read-out: PPB (converted)
How it was run: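 Equilibrium dialysis: plasma incubated with 5 μM compound for 6 h at 37 °C, final compound concentrations determined by LC–MS.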

[3] = Chemical stability of the compound in pH 7.4 aqueous buffer assessed as parent compound remaining at 2 uM measured after 24 hrs by LC-MS analysis; type: physicochemical; settings: read-out: Stability
How it was run: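 Compound at 2 μM final in aqueous buffer pH 7.4, sampled at 1, 7 and 24 h; LC–MS quantitation of each aliquot, % remaining expressed relative to the zero time point.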

[4] = target: T1, Nuclear receptor ROR-gamma (Homo sapiens) (UniProt P51449); assay: (§1) Inverse agonist activity at human N-terminal His6-tagged RORgammat LBD (265 to 518 residues) expressed in Escherichia coli BL21 (DE3) assessed as inhibition of N-terminal biotinylated co-activator SRC1 box2 peptide recruitment measured after 30 mins by TR-FRET assay
T1 sequence (whole entry): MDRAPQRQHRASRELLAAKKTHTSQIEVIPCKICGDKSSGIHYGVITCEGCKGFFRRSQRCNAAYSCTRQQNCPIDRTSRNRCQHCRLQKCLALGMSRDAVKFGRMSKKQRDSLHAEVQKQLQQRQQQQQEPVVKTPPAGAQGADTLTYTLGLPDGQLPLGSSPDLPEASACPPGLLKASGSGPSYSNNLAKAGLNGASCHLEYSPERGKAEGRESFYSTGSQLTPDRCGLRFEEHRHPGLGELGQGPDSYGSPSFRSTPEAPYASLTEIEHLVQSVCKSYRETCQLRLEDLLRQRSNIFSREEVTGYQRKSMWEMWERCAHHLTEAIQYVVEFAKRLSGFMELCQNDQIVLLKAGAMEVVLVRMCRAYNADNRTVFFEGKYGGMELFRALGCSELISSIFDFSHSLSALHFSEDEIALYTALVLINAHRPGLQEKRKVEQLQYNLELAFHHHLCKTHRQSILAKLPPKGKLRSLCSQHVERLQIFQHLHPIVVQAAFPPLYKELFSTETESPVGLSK

[5] = Stability of the compound in plasma (unknown origin) assessed as parent compound remaining at 5 uM measured after 1 hr by LC-MS analysis; type: ADME, cell-free; settings: read-out: Stability
How it was run: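 5 μM compound incubated in 100% plasma for 1 h at 37 °C; % remaining by LC–MS.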

[6] = Kinetic solubility of the compound in pH 7.4 aqueous buffer at 500 uM measured after 90 mins by spectrophotometric method; type: physicochemical; settings: read-out: Kinetic_solubility
[7] = Stability in human liver microsomes assessed as parent compound remaining at 5 uM measured after 1 hr in presence of metabolic phase 2 cofactors UDPGA by LC-MS analysis; type: ADME, Microsome; settings: read-out: Stability
How it was run: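 Glucuronidation conditions: 5 μM compound with liver microsomes supplemented with UDPGA, 1 h at 37 °C; % remaining determined by LC–MS.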

[8] = target: T2, Nuclear receptor ROR-gamma (Homo sapiens, UniProt P51449); assay: as §1
T2 sequence (P51449 whole entry): T1 sequence (whole entry)

[9] = Intrinsic clearance in human liver microsomes at 3 uM measured up to 90 mins in presence of metabolic phase 1 cofactors by LC-MS analysis; type: ADME, Microsome; settings: 1.5 h
[10] = target: T3, Peroxisome proliferator-activated receptor gamma (Homo sapiens, UniProt P37231); assay: Inverse agonist activity at His6-tagged PPARgamma LBD (unknown origin) assessed as inhibition of rosiglitazone-induced N-terminal biotinylated co-activator SRC1 box2 peptide recruitment measured after 30 mins by TR-FRET assay
T3 sequence (P37231 whole entry): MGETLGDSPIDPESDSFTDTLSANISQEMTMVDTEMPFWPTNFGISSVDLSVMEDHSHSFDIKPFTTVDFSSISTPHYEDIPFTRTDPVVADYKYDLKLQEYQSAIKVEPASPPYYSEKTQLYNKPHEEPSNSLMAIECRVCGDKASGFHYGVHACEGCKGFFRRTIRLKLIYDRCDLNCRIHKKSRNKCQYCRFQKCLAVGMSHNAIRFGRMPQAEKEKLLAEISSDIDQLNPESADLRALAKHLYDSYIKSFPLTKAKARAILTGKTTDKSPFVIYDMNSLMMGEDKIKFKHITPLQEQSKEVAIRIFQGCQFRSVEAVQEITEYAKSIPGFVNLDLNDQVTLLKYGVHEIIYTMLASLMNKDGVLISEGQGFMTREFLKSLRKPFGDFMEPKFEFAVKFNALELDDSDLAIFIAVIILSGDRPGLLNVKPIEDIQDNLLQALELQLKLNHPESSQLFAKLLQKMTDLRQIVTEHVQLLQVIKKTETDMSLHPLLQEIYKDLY
How it was run: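 His6-PPARγ-LBD at 100 nM with 100 nM N-terminal biotinylated SRC-1 box2 peptide in 10 mM HEPES, 150 mM NaCl, 5 mM DTT, 0.1% BSA, 0.1 mM CHAPS, pH 7.5, with 1 μM rosiglitazone. Tb anti-His donor, D2-streptavidin acceptor. Compounds in DMSO, 2× dilution series, 2% DMSO final. 30 min at room temperature. IC50 from sigmoidal fit of FRET ratio. Triplicate.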

[11] = target: T2, Nuclear receptor ROR-gamma; assay: as §1, with “Competitive inverse” for “Inverse”, “mins in presence of 0.25 uM RORgamma agonist cholesterol” for “mins”
[12] = target: T2, Nuclear receptor ROR-gamma; assay: as §1, with “Competitive inverse” for “Inverse”, “mins in presence of 1 uM RORgamma agonist cholesterol” for “mins”
[13] = target: T2, Nuclear receptor ROR-gamma; assay: as §1, with “Competitive inverse” for “Inverse”, “mins in absence of RORgamma agonist cholesterol” for “mins”

permeability [1]: 60.1% | fraction unbound at 6 h, 5 µM [2]: 0.022 | remaining at 24 h, 2 µM [3]: 95.4% | inhibition [4]: Dose-dependent effect | remaining at 1 h, 5 µM [5]: 99.9% | solubility kinetic at 1.5 h, 500 µM [6]: 490 µM (≈ 239 µg/mL) | remaining at 1 h, 5 µM [7]: 100%
SMILES: O=C(O)c1ccc(NC(=O)c2c(-c3c(Cl)cccc3C(F)(F)F)noc2-c2ccccc2)cc1

SMILES: CC(C)(C)OC(=O)c1ccc(NC(=O)c2c(-c3c(Cl)cccc3C(F)(F)F)noc2-c2ccccc2)cc1
IC50 [8]: > 100 µM

SMILES: O=C(O)Cc1ccc(NC(=O)c2c(-c3c(Cl)cccc3C(F)(F)F)noc2-c2ccccc2)cc1
IC50 [8]: > 100 µM

SMILES: O=C(O)c1ccc(NCc2c(-c3c(Cl)cccc3C(F)(F)F)noc2-c2ccco2)cc1
permeability [1]: 50.4% | CLH [9]: 43.2 µL/min/mg | remaining at 24 h, 2 µM [3]: 100% | remaining at 1 h, 5 µM [5]: 86.5% | IC50 [10]: > 100 µM | solubility kinetic at 1.5 h, 500 µM [6]: 392 µM (≈ 181 µg/mL) | remaining at 1 h, 5 µM [7]: 92.8%

SMILES: O=C(O)c1ccc(NCc2c(-c3c(Cl)cccc3C(F)(F)F)noc2-c2cccs2)cc1
IC50 [8]: 1.75 µM | IC50 [10]: > 100 µM

SMILES: C[C@H]1O[C@@H](O[C@H]2[C@@H](O)C[C@H](O[C@H]3[C@@H](O)C[C@H](O[C@H]4CC[C@@]5(C)[C@H](CC[C@@H]6[C@@H]5C[C@@H](O)[C@]5(C)[C@@H](C7=CC(=O)OC7)CC[C@]65O)C4)O[C@@H]3C)O[C@@H]2C)C[C@H](O)[C@@H]1O [DIGOXIN]
IC50 [11]: 33.6 µM | IC50 [12]: 85.4 µM | IC50 [13]: 7.01 µM

permeability [1]: 23.7% | fraction unbound at 6 h, 5 µM [2]: 0.001 | remaining at 24 h, 2 µM [3]: 81% | remaining at 1 h, 5 µM [5]: 100% | solubility kinetic at 1.5 h, 500 µM [6]: 390 µM (≈ 173 µg/mL) | remaining at 1 h, 5 µM [7]: 47.1%
SMILES: O=C(O)c1ccc(-c2nn(C(=O)c3c(Cl)cccc3C(F)(F)F)c3ccccc23)cc1

permeability [1]: 33.6% | fraction unbound at 6 h, 5 µM [2]: 0.001 | CLH [9]: 20.7 µL/min/mg | remaining at 24 h, 2 µM [3]: 95.3% | remaining at 1 h, 5 µM [5]: 85.9% | solubility kinetic at 1.5 h, 500 µM [6]: 411 µM (≈ 190 µg/mL) | remaining at 1 h, 5 µM [7]: 69.8%
SMILES: O=C(O)c1ccc(NCc2c(-c3c(Cl)cccc3C(F)(F)F)noc2-c2cc[nH]c2)cc1

SMILES: Cc1onc(-c2c(Cl)cccc2C(F)(F)F)c1C(=O)Nc1ccc(C(=O)O)cc1
IC50 [8]: > 100 µM | inhibition [4]: Dose-dependent effect

IC50 [10]: 78.6 µM
SMILES: O=C(O)c1ccc(NCc2c(-c3c(Cl)cccc3C(F)(F)F)noc2-c2ccccc2)cc1

SMILES: O=C(O)c1c(-c2c(Cl)cccc2C(F)(F)F)noc1-c1ccccc1
IC50 [8]: > 100 µM

SMILES: O=C(O)c1ccc(NCc2c(-c3c(Cl)cccc3C(F)(F)F)noc2-c2cccc3ccccc23)cc1
IC50 [8]: > 100 µM | IC50 [10]: > 100 µM

SMILES: O=C(O)c1ccc(NCc2c(-c3c(Cl)cccc3C(F)(F)F)noc2-c2cccc(O)c2)cc1
IC50 [10]: > 100 µM

SMILES: O=C(O)c1ccc(C(=O)Nc2c(-c3c(Cl)cccc3C(F)(F)F)noc2-c2ccccc2)cc1
IC50 [8]: > 100 µM
